Assay [1] in a line: Binding affinity to hairpin double stranded DNA GC base pair in sodium cacodylate buffer at pH 6.8 assessed as triplex-forming ability measuring melting temperature after by UV melting experiment. The procedure, abridged:
(§1)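 TFO and hairpin dsDNA target, each strand at 1.89 μM final, in 10 mM sodium cacodylate (pH 6.8) with 100 mM KCl and 50 mM MgCl₂. Annealed in boiling water, then cooled slowly to 5 °C. Melting was followed at 260 nm from 5 to 90 °C at 0.5 °C/min. Tm was taken by the two-point average method, mean of three independent runs.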

Assay [2] in a line: Binding affinity to hairpin double stranded DNA TA base pair in sodium cacodylate buffer at pH 6.8 assessed as triplex-forming ability measuring melting temperature after by UV melting experiment. The procedure, abridged:
as §1

The nature of assay [3]: Binding affinity to hairpin double stranded DNA CG base pair in sodium cacodylate buffer at pH 6.8 assessed as triplex-forming ability measuring melting temperature after by UV melting experiment. A digest of the protocol:
as §1

Assay [4] is described as follows: Binding affinity to hairpin double stranded DNA AT base pair in sodium cacodylate buffer at pH 6.8 assessed as triplex-forming ability measuring melting temperature after by UV melting experiment. The procedure, abridged:
as §1

Each structure is given as a SMILES string.

Regarding `Cc1cn([C@H]2C[C@H](O[PH](OCCC#N)(OC[C@H]3O[C@@H](n4cc(C)c(=O)[nH]c4=O)C[C@@H]3O[PH](OCCC#N)(OC[C@H]3O[C@@H](n4cc(C)c(=O)[nH]c4=O)C[C@@H]3O[PH](OCCC#N)(OC[C@H]3O[C@@H](n4cc(C)c(=O)[nH]c4=O)C[C@@H]3O[PH](OCCC#N)(OC[C@H]3O[C@@H](n4cc(C)c(=O)[nH]c4=O)C[C@@H]3O[PH](OCCC#N)(OC(C)[C@H]3O[C@@H](n4ccc(N)nc4=O)C[C@@H]3O[PH](OCCC#N)(OC[C@H]3O[C@@H](n4cc(C)c(=O)[nH]c4=O)C[C@@H]3O[PH](OCCC#N)(OC[C@H]3O[C@@H](CCc4cn(-c5cccc(CO)c5)nn4)C[C@@H]3OP(=O)(O)OC[C@H]3O[C@@H](n4cc(C)c(=O)[nH]c4=O)C[C@@H]3O[PH](OCCC#N)(OC(C)[C@H]3O[C@@H](n4ccc(N)nc4=O)C[C@@H]3O[PH](OCCC#N)(OC[C@H]3O[C@@H](n4cc(C)c(=O)[nH]c4=O)C[C@@H]3O[PH](OCCC#N)(OC(C)[C@H]3O[C@@H](n4ccc(N)nc4=O)C[C@@H]3O[PH](OCCC#N)(OC[C@H]3O[C@@H](n4cc(C)c(=O)[nH]c4=O)C[C@@H]3O[PH](OCCC#N)(OC(C)[C@H]3O[C@@H](n4ccc(N)nc4=O)C[C@@H]3O[PH](OCCC#N)(OC[C@H]3O[C@@H](n4cc(C)c(=O)[nH]c4=O)C[C@@H]3O)N(C(C)C)C(C)C)N(C(C)C)C(C)C)N(C(C)C)C(C)C)N(C(C)C)C(C)C)N(C(C)C)C(C)C)N(C(C)C)C(C)C)N(C(C)C)C(C)C)N(C(C)C)C(C)C)N(C(C)C)C(C)C)N(C(C)C)C(C)C)N(C(C)C)C(C)C)N(C(C)C)C(C)C)N(C(C)C)C(C)C)[C@@H](CO)O2)c(=O)[nH]c1=O` (some centres not stated), the Tm in assay [1] stood at 20 °C; in assay [2], 23 °C; in assay [3], 23 °C; in assay [4], 19 °C.
For the compound `Cc1cn([C@H]2C[C@H](O[PH](OCCC#N)(OC[C@H]3O[C@@H](n4cc(C)c(=O)[nH]c4=O)C[C@@H]3O[PH](OCCC#N)(OC[C@H]3O[C@@H](n4cc(C)c(=O)[nH]c4=O)C[C@@H]3O[PH](OCCC#N)(OC[C@H]3O[C@@H](n4cc(C)c(=O)[nH]c4=O)C[C@@H]3O[PH](OCCC#N)(OC[C@H]3O[C@@H](n4cc(C)c(=O)[nH]c4=O)C[C@@H]3O[PH](OCCC#N)(OC(C)[C@H]3O[C@@H](n4ccc(N)nc4=O)C[C@@H]3O[PH](OCCC#N)(OC[C@H]3O[C@@H](n4cc(C)c(=O)[nH]c4=O)C[C@@H]3O[PH](OCCC#N)(OC[C@H]3O[C@@H](CCc4cn(-c5cc(NC(N)=O)cc(NC(N)=O)c5)nn4)C[C@@H]3OP(=O)(O)OC[C@H]3O[C@@H](n4cc(C)c(=O)[nH]c4=O)C[C@@H]3O[PH](OCCC#N)(OC(C)[C@H]3O[C@@H](n4ccc(N)nc4=O)C[C@@H]3O[PH](OCCC#N)(OC[C@H]3O[C@@H](n4cc(C)c(=O)[nH]c4=O)C[C@@H]3O[PH](OCCC#N)(OC(C)[C@H]3O[C@@H](n4ccc(N)nc4=O)C[C@@H]3O[PH](OCCC#N)(OC[C@H]3O[C@@H](n4cc(C)c(=O)[nH]c4=O)C[C@@H]3O[PH](OCCC#N)(OC(C)[C@H]3O[C@@H](n4ccc(N)nc4=O)C[C@@H]3O[PH](OCCC#N)(OC[C@H]3O[C@@H](n4cc(C)c(=O)[nH]c4=O)C[C@@H]3O)N(C(C)C)C(C)C)N(C(C)C)C(C)C)N(C(C)C)C(C)C)N(C(C)C)C(C)C)N(C(C)C)C(C)C)N(C(C)C)C(C)C)N(C(C)C)C(C)C)N(C(C)C)C(C)C)N(C(C)C)C(C)C)N(C(C)C)C(C)C)N(C(C)C)C(C)C)N(C(C)C)C(C)C)N(C(C)C)C(C)C)[C@@H](CO)O2)c(=O)[nH]c1=O` (some centres not stated), the Tm in assay [1] amounted to 23 °C; in assay [2], 27 °C; in assay [3], 27 °C; in assay [4], 22 °C.
On to `Cc1cn([C@H]2C[C@H](O[PH](OCCC#N)(OC[C@H]3O[C@@H](n4cc(C)c(=O)[nH]c4=O)C[C@@H]3O[PH](OCCC#N)(OC[C@H]3O[C@@H](n4cc(C)c(=O)[nH]c4=O)C[C@@H]3O[PH](OCCC#N)(OC[C@H]3O[C@@H](n4cc(C)c(=O)[nH]c4=O)C[C@@H]3O[PH](OCCC#N)(OC[C@H]3O[C@@H](n4cc(C)c(=O)[nH]c4=O)C[C@@H]3O[PH](OCCC#N)(OC(C)[C@H]3O[C@@H](n4ccc(N)nc4=O)C[C@@H]3O[PH](OCCC#N)(OC[C@H]3O[C@@H](n4cc(C)c(=O)[nH]c4=O)C[C@@H]3O[PH](OCCC#N)(OC[C@H]3O[C@@H](OCc4cn(-c5cccc(NC(N)=O)c5)nn4)C[C@@H]3OP(=O)(O)OC[C@H]3O[C@@H](n4cc(C)c(=O)[nH]c4=O)C[C@@H]3O[PH](OCCC#N)(OC(C)[C@H]3O[C@@H](n4ccc(N)nc4=O)C[C@@H]3O[PH](OCCC#N)(OC[C@H]3O[C@@H](n4cc(C)c(=O)[nH]c4=O)C[C@@H]3O[PH](OCCC#N)(OC(C)[C@H]3O[C@@H](n4ccc(N)nc4=O)C[C@@H]3O[PH](OCCC#N)(OC[C@H]3O[C@@H](n4cc(C)c(=O)[nH]c4=O)C[C@@H]3O[PH](OCCC#N)(OC(C)[C@H]3O[C@@H](n4ccc(N)nc4=O)C[C@@H]3O[PH](OCCC#N)(OC[C@H]3O[C@@H](n4cc(C)c(=O)[nH]c4=O)C[C@@H]3O)N(C(C)C)C(C)C)N(C(C)C)C(C)C)N(C(C)C)C(C)C)N(C(C)C)C(C)C)N(C(C)C)C(C)C)N(C(C)C)C(C)C)N(C(C)C)C(C)C)N(C(C)C)C(C)C)N(C(C)C)C(C)C)N(C(C)C)C(C)C)N(C(C)C)C(C)C)N(C(C)C)C(C)C)N(C(C)C)C(C)C)[C@@H](CO)O2)c(=O)[nH]c1=O` (some centres not stated), for which the Tm stood at 23 °C in assay [1], 23 °C in assay [2], 25 °C in assay [3] and 21 °C in assay [4].
